# Activity calls are given as the source filed them. No cut-off for these calls is given here.
# Columns and labels:
# Mus musculus [1] = assay: Toxicity in ICR mouse assessed as increase in AST level at 300 mg/kg, po QD for 14 days; assay type: organism-based; set-up: dose 300 mg/kg, route oral; details: in vivo, 336 h
# Method in brief: (§1)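 Repeated-dose study in 6-week-old male ICR mice. Vehicle or 30, 100 or 300 mg/kg was given orally once daily for 14 days. Survival, behavior, body weight and liver enzymes (AST, ALT) were monitored.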
# CYP1A2 [2] = molecular target: T1, CYP1A2 (Homo sapiens, UniProt P05177); assay: Inhibition of CYP1A2 at 100 uM; assay type: ADME
# T1 sequence (P05177 whole entry): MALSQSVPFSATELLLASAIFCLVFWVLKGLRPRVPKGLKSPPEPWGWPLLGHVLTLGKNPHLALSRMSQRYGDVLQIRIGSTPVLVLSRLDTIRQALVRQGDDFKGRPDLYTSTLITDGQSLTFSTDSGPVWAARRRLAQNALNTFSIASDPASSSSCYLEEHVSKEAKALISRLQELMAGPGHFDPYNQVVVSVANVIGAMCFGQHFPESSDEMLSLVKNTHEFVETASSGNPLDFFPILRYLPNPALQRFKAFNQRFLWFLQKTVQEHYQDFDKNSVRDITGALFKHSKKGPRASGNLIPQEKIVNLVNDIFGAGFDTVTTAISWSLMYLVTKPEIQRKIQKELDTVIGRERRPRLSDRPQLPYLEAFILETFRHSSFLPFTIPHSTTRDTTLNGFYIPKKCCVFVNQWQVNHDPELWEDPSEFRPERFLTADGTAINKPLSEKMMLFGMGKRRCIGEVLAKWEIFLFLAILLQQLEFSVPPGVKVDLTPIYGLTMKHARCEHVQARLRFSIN
# [3] = Tmax in rat at 30 mg/kg, po; assay type: ADME, organism-based; set-up: dose 30 mg/kg, route oral; details: in vivo
# Method in brief: (§2)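 Rats, not fasted, received a single intravenous or oral dose.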
# [4] = AUC (0 to 24 hrs) in rat at 5 mg/kg, iv; assay type: ADME, organism-based; set-up: time < 24 hr, dose 5 mg/kg, route intravenous; details: plasma
# Mus musculus [5] = assay: Toxicity in ICR mouse assessed as vacuolar degeneration in kidney at 300 mg/kg, po QD for 14 days; assay type: organism-based; set-up: dose 300 mg/kg, route oral; details: in vivo, 336 h
# Rattus norvegicus [6] = assay: Drug uptake in collagen-induced Lewis rat bone marrow at 2 to 30 mg/kg, po measured 5 hrs post last dose; assay type: functional, organism-based
# Method in brief: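 In the rat collagen-induced arthritis study (oral b.i.d. dosing for 28 days), compound concentration was measured in plasma, tarsal homogenates and thigh-bone marrow. Samples were taken 5 h after the last dose on day 28.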
# [7] = Tmax in rat at 5 mg/kg, po; assay type: ADME, organism-based; set-up: dose 5 mg/kg, route oral; details: in vivo; method in brief: as §2
# [8] = Half life in rat at 5 mg/kg, iv; assay type: ADME, organism-based; set-up: dose 5 mg/kg, route intravenous; details: in vivo
# [9] = Tmax in rat at 100 mg/kg, po; assay type: ADME, organism-based; set-up: dose 100 mg/kg, route oral; details: in vivo; method in brief: as §2
# CYP2C9 = CYP2C9 (Homo sapiens, UniProt P11712); assay: Inhibition of CYP2C9 at 100 uM; assay type: ADME
# Rattus norvegicus [10] = assay: Antiinflammatory activity in collagen-induced arthritis Lewis rat model assessed as inhibition of paw edema at 2 to 30 mg/kg, po BID for 28 days measured on […] by Plethysmometer; assay type: functional, organism-based
# Method in brief: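 Female Lewis SPF rats, 6 weeks old (n = 8/group), were immunized at the tail base with 900 μg bovine type II collagen in Freund's complete adjuvant (4 mg/mL M. tuberculosis) on day 0. A 450 μg boost followed on day 7. Compound in 5% aqueous gum arabic was gavaged b.i.d. for 28 days from day 0, against vehicle; methotrexate 3×/week served as positive control. Hind-limb volume was read by plethysmometer on days 0, 12, 14, 21 and 28, as % increase over day 0.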
# Mus musculus [11] = assay: Toxicity in ICR mouse at 100 mg/kg, po QD for 14 days; assay type: organism-based; set-up: dose 100 mg/kg, route oral; details: in vivo, 336 h; method in brief: as §1
# CYP1A2 [12] = molecular target: T1, CYP1A2; assay: Inhibition of CYP1A2 at 1 uM; assay type: ADME
# [13] = AUC (0 to 24 hrs) in rat at 100 mg/kg, po; assay type: ADME, organism-based; set-up: time < 24 hr, dose 100 mg/kg, route oral; details: plasma
# Mus musculus [14] = organism: Mus musculus; assay: Antiinflammatory activity in Freund's adjuvant-induced C57BL/6 mouse assessed as decrease in inflammatory cell infiltrates in brain; assay type: functional, organism-based
# Method in brief: (§3)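 C57BL/6 mice were immunized s.c. with a MOG33-55 peptide emulsion and given pertussis vaccine (350 ng i.v.) right away and again 48 h later. From day 0, compound in 3% aqueous Tween 80 (4 mg/mL) or water was dosed orally b.i.d. Tissue cellular infiltrate was scored 0–5, from few small perivascular/meningeal infiltrates up to very large extensive infiltrate.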
# CYP2D6 = CYP2D6 (Homo sapiens, UniProt P10635); assay: Inhibition of CYP2D6 at 1 uM; assay type: ADME
# CYP3A4 = CYP3A4 (Homo sapiens, UniProt P08684); assay: Inhibition of CYP3A4 at 100 uM; assay type: ADME
# Rattus norvegicus [15] = assay: Antiinflammatory activity in complete Freund's adjuvant-induced Lewis rat arthritis model assessed as inhibition of paw edema at 30 mg/kg, po BID; assay type: functional, organism-based; set-up: dose 30 mg/kg
# Method in brief: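 Female Lewis SPF rats, 6 weeks old (n = 8/group), received an intradermal right hind footpad injection of 100 μL PBS-emulsified Freund's complete adjuvant (10 mg/mL M. butyricum). From day 10, compound in 5% gum arabic or vehicle was gavaged b.i.d. for a further 18 days; methotrexate 3×/week was the positive control. Left hind-limb volume was read by plethysmometer on days 0, 8, 15, 21 and 28, as % increase over day 0.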
# [16] = Cmax in rat at 5 mg/kg, po; assay type: ADME, organism-based; set-up: dose 5 mg/kg, route oral; details: in vivo
# Rattus norvegicus [17] = assay: Inhibition of bone resorption in joints of collagen-induced arthritis Lewis rat model at 30 mg/kg, po BID for 28 days; assay type: functional, organism-based; set-up: dose 30 mg/kg
# Method in brief: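 Female Lewis SPF rats, 6 weeks old (n = 8/group). CIA was induced on day 0 by intradermal injection at the tail base of 900 μg bovine type II collagen in Freund's complete adjuvant, with a 450 μg boost on day 7. Compound in 5% gum arabic was given by gavage b.i.d. for 28 days from day 0. Hind-paw radiographs were taken on day 29 and scored blind from 0 to 4, averaging both legs. Two-tailed t test.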
# [18] = Cmax in rat at 100 mg/kg, po; assay type: ADME, organism-based; set-up: dose 100 mg/kg, route oral; details: in vivo
# [19] = Clearance in rat at 5 mg/kg, iv; assay type: ADME, organism-based; set-up: dose 5 mg/kg, route intravenous; details: in vivo
# [20] = Half life in rat at 5 mg/kg, po; assay type: ADME, organism-based; set-up: dose 5 mg/kg, route oral; details: in vivo
# Mus musculus [21] = organism: Mus musculus; assay: Antiinflammatory activity in Freund's adjuvant-induced C57BL/6 mouse assessed as decrease in inflammatory cell infiltrates in spinal cord; assay type: functional, organism-based; method in brief: as §3
# Chain of CYP3A4 (P08684 whole entry): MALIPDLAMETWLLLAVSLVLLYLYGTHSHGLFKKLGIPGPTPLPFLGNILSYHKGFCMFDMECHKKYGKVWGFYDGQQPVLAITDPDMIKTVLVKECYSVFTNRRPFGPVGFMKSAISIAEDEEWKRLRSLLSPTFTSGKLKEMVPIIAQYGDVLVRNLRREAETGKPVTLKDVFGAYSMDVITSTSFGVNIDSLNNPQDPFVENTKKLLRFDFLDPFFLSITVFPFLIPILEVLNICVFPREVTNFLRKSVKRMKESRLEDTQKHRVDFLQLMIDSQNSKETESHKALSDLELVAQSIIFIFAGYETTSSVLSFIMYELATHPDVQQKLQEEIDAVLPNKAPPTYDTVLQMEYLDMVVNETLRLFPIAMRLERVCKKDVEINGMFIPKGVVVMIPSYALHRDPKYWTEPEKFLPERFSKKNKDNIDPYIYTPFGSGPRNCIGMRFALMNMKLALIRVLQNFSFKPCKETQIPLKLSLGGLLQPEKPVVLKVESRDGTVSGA
# Chain of CYP2D6 (P10635 whole entry): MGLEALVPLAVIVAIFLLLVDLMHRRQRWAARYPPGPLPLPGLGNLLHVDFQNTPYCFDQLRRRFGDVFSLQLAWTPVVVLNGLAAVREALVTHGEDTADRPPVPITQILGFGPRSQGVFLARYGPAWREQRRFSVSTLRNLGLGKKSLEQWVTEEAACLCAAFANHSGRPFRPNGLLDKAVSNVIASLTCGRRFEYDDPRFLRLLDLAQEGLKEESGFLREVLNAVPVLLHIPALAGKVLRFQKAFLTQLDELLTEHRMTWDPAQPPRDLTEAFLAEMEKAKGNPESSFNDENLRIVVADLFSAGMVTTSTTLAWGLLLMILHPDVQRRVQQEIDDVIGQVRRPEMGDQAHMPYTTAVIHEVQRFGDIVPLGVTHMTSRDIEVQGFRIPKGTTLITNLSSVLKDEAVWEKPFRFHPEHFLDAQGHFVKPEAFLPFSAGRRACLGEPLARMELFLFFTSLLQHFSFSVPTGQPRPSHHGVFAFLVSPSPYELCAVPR
# Chain of CYP2C9 (P11712 whole entry): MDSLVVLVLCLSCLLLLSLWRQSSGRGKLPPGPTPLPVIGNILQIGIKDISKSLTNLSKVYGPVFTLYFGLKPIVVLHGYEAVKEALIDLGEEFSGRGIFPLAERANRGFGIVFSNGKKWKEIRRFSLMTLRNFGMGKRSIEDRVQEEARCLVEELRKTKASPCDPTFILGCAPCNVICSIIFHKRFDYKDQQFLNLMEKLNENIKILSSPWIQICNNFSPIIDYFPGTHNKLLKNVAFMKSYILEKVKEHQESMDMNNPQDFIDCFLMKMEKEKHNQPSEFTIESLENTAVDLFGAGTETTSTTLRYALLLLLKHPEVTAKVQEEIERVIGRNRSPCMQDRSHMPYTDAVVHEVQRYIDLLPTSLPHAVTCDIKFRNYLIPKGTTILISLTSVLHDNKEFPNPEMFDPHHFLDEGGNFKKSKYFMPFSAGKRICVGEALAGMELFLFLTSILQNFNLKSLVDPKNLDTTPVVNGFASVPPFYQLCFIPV
structure (smiles),measurement,setting,value
Cc1nn(C)c2nc(N(C)CCN(C)C)c(C(=O)NC(=O)Nc3cccc(OC(C)C)c3)cc12.Cl,Activity,Mus musculus [1],Toxic
same,inhibition at 100 µM,CYP1A2 [2],-2%
same,Tmax,[3],3 h
same,AUC(0-t) at 24 h,[4],2690 ng·h/mL
same,Activity,Mus musculus [5],Toxic
same,Drug uptake,Rattus norvegicus [6],Active
same,Tmax,[7],5 h
same,half-life,[8],10 h
same,Tmax,[9],3 h
same,inhibition at 100 µM,CYP2C9,36%
same,Activity,Rattus norvegicus [10],Dose-dependent effect
same,Activity,Mus musculus [11],Non-toxic
same,inhibition at 1 µM,CYP1A2 [12],-12%
same,AUC(0-t) at 24 h,[13],15100 ng·h/mL
same,Activity,Mus musculus [14],Active
same,inhibition at 1 µM,CYP2D6,-5%
same,inhibition at 100 µM,CYP3A4,49%
same,Activity,Rattus norvegicus [15],Active
same,Cmax,[16],129 ng/mL
same,Activity,Rattus norvegicus [17],Active
same,Cmax,[18],927 ng/mL
same,clearance,[19],31.7 mL/min/kg
same,half-life,[20],> 24 h
same,Activity,Mus musculus [21],Active

# — ChEMBL document CHEMBL1687928, “Discovery, optimization, and pharmacological characterization of novel heteroaroylphenylureas antagonists of C-C chemokine ligand 2 function” (J Med Chem, 2011)
